Reference: ChEMBL document CHEMBL1671798, “A competition assay to identify amyloidogenesis inhibitors by monitoring the fluorescence emitted by the covalent attachment of a stilbene derivative to transthyretin” (Bioorg Med Chem, 2011)

Legend:
[1] = molecular target: Transthyretin (Homo sapiens) (UniProt P02766); experiment: Displacement of 4-fluorophenyl 3-(4-hydroxy-3,5-dimethylstyryl)benzoate from recombinant TTR assessed as fluorescence at 37 degC after 3 hrs; design: concentration or dose not given beside the values
Method in brief: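 Recombinant WT-TTR from E. coli at 3.6 µM in 10 mM sodium phosphate, 100 mM KCl, 1 mM EDTA, pH 7.0. Test compound (7.2 µM final, added from DMSO) was preincubated 4 h at 25 °C with slow vortexing. S1 (7.2 µM final) was then added. Fluorescence (ex 328/em 384 nm) was read every 10 min for 8 h at 37 °C. The 3 h value is given as % competition fluorescence.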

[2] = molecular target: Transthyretin (Homo sapiens) (UniProt P02766); experiment: Displacement of S-phenyl 3-(4-hydroxy-3,5-dimethylstyryl)benzothioate from human TTR assessed as fluorescence at 37 degC after 3 hrs; design: concentration or dose not given beside the values
Method in brief: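 Commercial human serum with endogenous TTR (about 7.5 µM, as measured). Test compound (15 µM final) and S2 (5 µM final) were both added from DMSO stocks. Conjugate fluorescence was read every 10 min over 8 h on a plate reader. The 3 h value is given as % competition fluorescence.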

[3] = molecular target: Transthyretin (Homo sapiens) (UniProt P02766); experiment: Inhibition of wild type-TTR expressed in Escherichia coli assessed as amyloid fibril formation at pH 4.4 at 7. 2 uM after 72 hrs by acid-mediated aggregation assay relative to control; design: scale not given: the % may be the effect or the level left

Brc1cc(Br)cc(Nc2ccccc2)c1
Activity [1]: 76% | Activity [2]: 100%

O=C(Nc1cc(Br)c(O)c(Br)c1)c1cccc(O)c1
Activity [1]: 26% | Activity [3]: 9% | Activity [2]: 18%

Nc1cccc(C(=O)Nc2cc(Br)c(O)c(Br)c2)c1
Activity [1]: 35% | Activity [3]: 25% | Activity [2]: 24%

O=C(O)c1ccccc1Nc1cccc(C(F)(F)F)c1
Activity [1]: 44% | Activity [3]: 2% | Activity [2]: 97%

O=C(Nc1cc(Br)c(O)c(Br)c1)c1ccccc1O
Activity [1]: 2% | Activity [3]: 2% | Activity [2]: 29%

Oc1c(Br)cc(CCc2ccc(OC(F)F)cc2)cc1Br
Activity [1]: -3% | Activity [3]: 1% | Activity [2]: 42%

Oc1c(Br)cc(CCc2cccc(C(F)(F)F)c2)cc1Br
Activity [1]: -6% | Activity [3]: 1% | Activity [2]: 3%

O=C(O)c1cccc(C(=O)Nc2cc(Br)c(O)c(Br)c2)c1
Activity [1]: 77% | Activity [3]: 11% | Activity [2]: 85%

O=C(O)Cc1ccccc1Nc1c(Cl)cccc1Cl
Activity [1]: 85% | Activity [3]: 17% | Activity [2]: 99%

Cc1cc(Oc2ccccc2)cc(C)c1O
Activity [1]: 76% | Activity [2]: 81%

O=C(Nc1cc(Br)c(O)c(Br)c1)c1ccc(O)cc1
Activity [1]: 32% | Activity [3]: 21% | Activity [2]: 16%

Oc1c(Br)cc(/C=C/c2ccc(Br)cc2)cc1Br
Activity [1]: -6% | Activity [3]: 2% | Activity [2]: 2%

Cc1ccc(Cl)c(Nc2ccccc2C(=O)O)c1Cl
Activity [1]: 62% | Activity [3]: 3% | Activity [2]: 85%

Cc1cccc(CCc2cc(Br)c(O)c(Br)c2)c1
Activity [1]: -7% | Activity [3]: 3% | Activity [2]: 2%

O=C(Nc1ccccc1)Nc1cc(Br)c(O)c(Br)c1
Activity [1]: 82% | Activity [3]: 9% | Activity [2]: 100%

O=C(Nc1cc(Br)c(O)c(Br)c1)c1cccc(Cl)c1
Activity [1]: 13% | Activity [3]: 8% | Activity [2]: 28%

O=C(Nc1cc(Br)c(O)c(Br)c1)c1cccc(F)c1
Activity [1]: 18% | Activity [3]: 13% | Activity [2]: 54%

COc1cc(CCc2cc(Br)c(O)c(Br)c2)cc(OC)c1
Activity [1]: 3% | Activity [3]: 1% | Activity [2]: 30%

O=C(Nc1cc(Br)c(O)c(Br)c1)c1cc(F)cc(F)c1
Activity [1]: 12% | Activity [3]: 10% | Activity [2]: 35%

O=C(O)c1cc(-c2ccc(F)cc2F)ccc1O
Activity [1]: 75% | Activity [3]: 2% | Activity [2]: 86%

O=C(Nc1ccccc1)c1cc(Br)c(O)c(Br)c1
Activity [1]: 42% | Activity [2]: 61%

CC(C(=O)O)c1ccc(-c2ccccc2)c(F)c1 (stereo unspecified)
Activity [1]: 93% | Activity [3]: 29% | Activity [2]: 96%

COc1c(Cl)cc(C(=O)Nc2cc(Br)c(O)c(Br)c2)cc1Cl
Activity [1]: 4% | Activity [3]: 9% | Activity [2]: 26%

O=C(Nc1cc(Br)c(O)c(Br)c1)c1cccc(Br)c1
Activity [1]: 13% | Activity [3]: 8% | Activity [2]: 28%

O=C(O)c1ccc(C(=O)Nc2cc(Br)c(O)c(Br)c2)cc1
Activity [1]: 57% | Activity [3]: 11% | Activity [2]: 45%

COc1c(Br)cc(C(=O)Nc2cc(Br)c(O)c(Br)c2)cc1Br
Activity [1]: 4% | Activity [3]: 10% | Activity [2]: 44%

Cc1cccc(Nc2ccccc2C(=O)O)c1C
Activity [1]: 65% | Activity [3]: 7% | Activity [2]: 96%

COc1ccccc1/C=C/c1cc(Br)c(O)c(Br)c1
Activity [1]: -6% | Activity [3]: 0% | Activity [2]: 0%
